Experimental data from ChEMBL document CHEMBL1153517, “Synthesis and biological evaluation of imidazole thioacetanilides as novel non-nucleoside HIV-1 reverse transcriptase inhibitors” (Bioorg Med Chem, 2009).

How the values were obtained:
[1] = Selectivity index, ratio of CC50 for human MT4 cells to EC50 for HIV2 ROD; format: toxicity, cell-based; settings: for Ratio CC50/EC50: mt4; for selectivity ratio: MT4 cells, read-out: Ratio CC50/EC50
In short: (§1)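 Ratio of CC₅₀ to EC₅₀. Both come from a 5-day MTT assay in MT-4 cells, using parallel mock-infected wells and wells infected with the named virus strain (100–300 CCID₅₀), with serial fivefold compound dilutions in triplicate.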

[2] = tested on: Human immunodeficiency virus 1; experiment: Antiviral activity against HIV1 3B infected in human MT4 cells assessed as virus-induced cytopathic effect by MTT assay; format: functional, organism-based; settings: Human immunodeficiency virus 1, 3B
In short: (§2)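 MT-4 cells (exponentially growing, resuspended at 6 × 10⁵ cells/mL) are infected with HIV-1 IIIB or HIV-2 ROD stock at 100–300 CCID₅₀. Serial fivefold compound dilutions are added at the start, in triplicate wells. After 5 days, viability is read by MTT reduction at OD540, using the median OD of three wells. EC₅₀ is the concentration giving 50% protection from the viral cytopathic effect.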

[3] = tested on: Human immunodeficiency virus 2; experiment: Antiviral activity against HIV2 ROD infected in human MT4 cells assessed as virus-induced cytopathic effect by MTT assay; format: functional, organism-based; settings: Human immunodeficiency virus 2, ISOLATE ROD; in short: as §2
[4] = Cytotoxicity against human MT4 cells by MTT assay; format: cell-based
In short: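 Mock-infected MT-4 cells (6 × 10⁵ cells/mL) are run in parallel triplicate wells with serial fivefold compound dilutions and culture medium in place of virus. After 5 days, MTT formazan is read at OD540, using the median OD of three wells. CC₅₀ is the concentration that cuts absorbance of the mock-infected control by 50%.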

[5] = Selectivity index, ratio of CC50 for human MT4 cells to EC50 for HIV1 3B; format: toxicity, cell-based; settings: for selectivity ratio: MT4 cells, read-out: Ratio CC50/EC50; for Ratio CC50/EC50: mt4; in short: as §1
[6] = tested on: Human immunodeficiency virus 1; experiment: Antiviral activity against wild type HIV1 by MTT assay; format: functional, organism-based
[7] = tested on: Human immunodeficiency virus 1; experiment: Antiviral activity against […] HIV1 bearing reverse transcriptase K103/Y181C mutation by MTT assay; format: functional, organism-based

Row | Structure (SMILES) | Ratio CC50/EC50 [1] | EC50 [2] | EC50 [3] | CC50 [4] | selectivity ratio [1] | selectivity ratio [5] | IC50 [6] | EC50 [6] | EC50 [7] | Ratio CC50/EC50 [5]
1 | COc1ccc(-n2ccnc2SCC(=O)Nc2ccccc2Br)cc1 | Not Active | ≥ 18.4 µM | > 299 µM | > 299 µM |  |  |  |  |  | 
2 | O=C(CSc1nccn1-c1cccc2ccccc12)Nc1ccccc1Br |  | 0.64 µM | > 30.5 µM | 30.5 µM | < 1 | 48 |  |  |  | 
3 | Cc1ccnc2c1NC(=O)c1cccnc1N2C1CC1 [NEVIRAPINE] |  |  |  | > 15 µM |  |  |  |  |  | 
4 | O=C1Nc2ccc(Cl)cc2[C@@](C#CC2CC2)(C(F)(F)F)O1 [EFAVIRENZ] |  |  |  | > 6.34 µM |  | > 1430 |  |  |  | 
5 | Cc1ccccc1NC(=O)CSc1nccn1-c1cccc2ccccc12 |  | 2.46 µM | > 34.6 µM | 34.6 µM | < 1 | 14 |  |  |  | 
6 | Cc1ccc(-n2ccnc2SCC(=O)Nc2ccccc2[N+](=O)[O-])cc1 |  | 1.03 µM | > 131 µM | 131 µM | < 1 | 126 |  |  |  | 
7 | O=C(CSc1nccn1-c1ccc(Cl)cc1)Nc1ccccc1[N+](=O)[O-] | Not Active | 4.86 µM | > 321 µM | > 321 µM |  | > 66 |  |  |  | 
8 | Cc1ccc(NC(=O)CSc2nccn2-c2ccc(Cl)cc2)c(Br)c1 |  | ≥ 55.2 µM | > 204 µM | 221 µM | < 1 | 64 |  |  |  | 
9 | Cc1ccc(-n2ccnc2SCC(=O)Nc2ccccc2F)cc1 |  | > 37.9 µM | > 37.9 µM | 37.9 µM | < 1 | < 1 |  |  |  | 
10 | Cc1ccc(-n2ccnc2SCC(=O)Nc2ccccc2Cl)cc1 |  | 4.97 µM | > 33.7 µM | 33.7 µM | < 1 | 7 |  |  |  | 
11 | Cc1cc(C)c(-n2nnnc2SCC(=O)Nc2ccccc2Cl)c(C)c1 |  |  |  |  |  |  | 0.005 µM |  |  | 
12 | O=C(CSc1nccn1-c1cccc2ccccc12)Nc1ccccc1[N+](=O)[O-] |  | 0.18 µM | > 28.8 µM | 28.8 µM | < 1 | 162 |  |  |  | 
13 | Cc1ccc(NC(=O)CSc2nnc(C)n2-c2ccccc2)c(Br)c1 |  |  |  |  |  |  |  | 0.1 µM | 1.3 µM | 
14 | Cc1ccccc1NC(=O)CSc1nccn1-c1ccc(Cl)cc1 |  | 35.4 µM | > 160 µM | 160 µM | < 1 | 5 |  |  |  | 
15 | COc1ccc(-n2ccnc2SCC(=O)Nc2ccccc2[N+](=O)[O-])cc1 |  | 17.9 µM | > 161 µM | 161 µM | < 1 | > 9 |  |  |  | 
16 | Cc1ccc(NC(=O)CSc2nccn2-c2cccc3ccccc23)c(Br)c1 |  | 0.73 µM | > 29.4 µM | 29.4 µM | < 1 | 40 |  |  |  | 
17 | Cc1ccc(-n2ccnc2SCC(=O)Nc2ccccc2C)cc1 |  | 30.9 µM | > 147 µM | 147 µM | < 1 | 5 |  |  |  | 
18 | O=C(CSc1nccn1-c1cccc2ccccc12)Nc1ccccc1F |  | 1.78 µM | > 34.7 µM | 34.7 µM | < 1 | 20 |  |  |  | 
19 | COc1ccc(-n2ccnc2SCC(=O)Nc2ccc(C)cc2Br)cc1 |  | > 25.8 µM | > 25.8 µM | 25.8 µM | < 1 | < 1 |  |  |  | 
20 | Cc1ccc(-n2ccnc2SCC(=O)Nc2ccccc2Br)cc1 |  | 5.15 µM | > 39.3 µM | 39.3 µM | < 1 | 8 |  |  |  | 
21 | COc1ccc(-n2ccnc2SCC(=O)Nc2ccccc2C)cc1 | Not Active | 155 µM | > 354 µM | > 354 µM |  | > 2 |  |  |  | 
22 | COc1ccc(-n2ccnc2SCC(=O)Nc2ccccc2Cl)cc1 | Not Active | 32.3 µM | > 334 µM | > 334 µM |  | > 10 |  |  |  | 
23 | O=C(CSc1nccn1-c1ccc(Cl)cc1)Nc1ccccc1Br | Not Active | 15.8 µM | > 296 µM | > 300 µM |  | > 19 |  |  |  | 
24 | Cc1ccc(-n2ccnc2SCC(=O)Nc2ccc(C)cc2Br)cc1 |  | > 80.8 µM | > 80.8 µM | 80.8 µM | < 1 | 66 |  |  |  | 
25 | CC(C)Nc1cccnc1N1CCN(C(=O)c2cc3cc(NS(C)(=O)=O)ccc3[nH]2)CC1 [DELAVIRDINE] |  |  |  | > 3.83 µM |  | > 12 |  |  |  | 
26 | COc1ccc(-n2ccnc2SCC(=O)Nc2ccccc2F)cc1 | Not Active | > 42 µM | > 42 µM | ≥ 42 µM |  |  |  |  |  | Not Active
27 | Cc1cn([C@H]2C[C@H](N=[N+]=[N-])[C@@H](CO)O2)c(=O)[nH]c1=O [ZIDOVUDINE] |  |  |  | > 93.5 µM |  | > 6190 |  |  |  | 
28 | O=C(CSc1nccn1-c1ccc(Cl)cc1)Nc1ccccc1F | Not Active | 43.8 µM | > 345 µM | > 345 µM |  | > 8 |  |  |  | 
29 | O=C(CSc1nccn1-c1cccc2ccccc12)Nc1ccccc1Cl |  | 0.2 µM | > 35.2 µM | 35.2 µM | < 1 | 170 |  |  |  | 
30 | O=C(CSc1nccn1-c1ccc(Cl)cc1)Nc1ccccc1Cl | Not Active | ≥ 11.7 µM | > 330 µM | > 330 µM |  |  |  |  |  | Not Active
